Source: PubChem
EWS-Fli block = EWS/Fli-driven NR0B1 reporter inhibitors, primary screen, A673 cells, NR0B1 luciferase, luminescence, MLPCN library | actives 0.67% (n = 350,000) | inhibition, % at 12.6 µM | AID 651661, 2012 | viability-normalised;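 active means mean inhibition of at least 50% after viability correction, with every replicate also passing that limit; inconclusive means mean reaches 50% but only one of two replicates passes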;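 further: firefly luciferase signal divided by Alamar Blue viability fluorescence both relative to DMSO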
AF4-AF9 inh = inhibitors of AF4 peptide binding to AF9, primary screen, biochemical, AlphaScreen, biotin-AF4 peptide, FLAG-AF9, single point; Protein AF-9 (Homo sapiens), P42568; inhibition, % at 10 µM; actives 0.47% (n = 350,000); AID 651704, 2012;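 active means every replicate reaching a set inhibition limit, whatever the replicate mean, cut at about 25% in these data; inconclusive means mean inhibition reaches that limit but some replicates miss it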;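 further: 0% = plate neutral control median and 100% = total signal loss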
Target sequence (P42568 whole entry, looked up): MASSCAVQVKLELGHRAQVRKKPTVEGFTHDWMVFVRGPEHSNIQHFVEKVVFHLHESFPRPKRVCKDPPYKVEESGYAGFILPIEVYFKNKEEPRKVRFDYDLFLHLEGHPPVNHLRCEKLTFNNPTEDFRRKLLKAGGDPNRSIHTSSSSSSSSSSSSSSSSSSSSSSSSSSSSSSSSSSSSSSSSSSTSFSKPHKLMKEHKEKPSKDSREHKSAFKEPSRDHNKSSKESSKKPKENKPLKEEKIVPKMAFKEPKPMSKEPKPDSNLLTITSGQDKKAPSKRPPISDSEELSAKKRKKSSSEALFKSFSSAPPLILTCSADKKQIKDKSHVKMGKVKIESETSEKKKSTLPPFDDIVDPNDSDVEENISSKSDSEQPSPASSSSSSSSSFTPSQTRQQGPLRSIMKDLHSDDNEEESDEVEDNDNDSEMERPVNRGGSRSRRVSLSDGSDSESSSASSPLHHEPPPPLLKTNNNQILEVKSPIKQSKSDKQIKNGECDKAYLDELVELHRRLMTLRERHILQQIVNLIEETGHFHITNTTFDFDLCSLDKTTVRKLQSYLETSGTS
XiGFP reactiv = activators of inactive X chromosome reactivation, primary screen, imaging, XiGFP fibroblasts, GFP high-content imaging, set 2 | XiGFP mouse fibroblasts, % GFP-positive cells imaging, 3 d; cells co-treated with 5-aza-dC sensitizer; scaled so ellipticine positive control = 100% | activation, % at 7.58 µM | actives 0.055% (n = 360,000) | AID 743238, 2013;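 active means mean normalized replicate activation at least 10% and every replicate at or above 10%; inconclusive means only one of the two criteria met; inactive means mean below 10% and not all replicates reach 10%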;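 further: 0% = median of on-plate neutral control wells and 100% = ellipticine 6 µM median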
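Assay system – SV40-immortalized XiGFP fibroblast cells, line 68-5-11 · Buffer or medium – DMEM supplemented with 5-aza-dC as sensitizing agent · Dosing – one concentration, pinned · Benchmarks – positive control ellipticine, 6 µM final · Times – 3 days compound exposure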
PGC1a acetyl inh = inhibitors of PGC1a acetylation signal, primary screen, cell-based, U2OS, AlphaScreen, inhibitor mode; AlphaScreen anti-acetyl-lysine; with virally co-expressed GCN5 acetyltransferase; inhibition, % at 15.6 µM; actives 0.17% (n = 350,000);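 active means every replicate shows inhibition of at least 40%; inconclusive means mean inhibition at least 40% but some replicate below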;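 further: 0% = neutral control wells and 100% = positive control wells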
INS-1E GSIS act = GLuc luminescence reporter in INS-1E cells, primary screen for activators of glucose-dependent secretion of insulin; INS-1E GLuc reporter insulin secretion, 2-3 h; activation, % at 16.6 µM; actives 0.61% (n = 370,000);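 active means lowest replicate activation of at least 40%, so every replicate reaches that level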;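 further: 0% = median of neutral control wells and 100% = median of IBMX positive control wells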
PAX8 reporter = inhibitors of PAX8-driven TPO luciferase reporter, primary screen, RMG-I cells, single concentration. SteadyGlo, 24 h. inhibition, % at 12.6 µM. actives 1.2% (n = 360,000);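 active means mean replicate inhibition at least 60% with every replicate also reaching 60%; inconclusive means only one of the two criteria is met; inactive means mean below 60% and not all replicates reaching 60%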;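 further: luciferase light reporting Pax8 driven TPO promoter activity; plate controls were median of neutral control wells for no effect and mitoxantrone controls for full effect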
* = called active by the depositor. This is a sample that favours compounds with a hit; in the whole collection about 2.1% have one here.

How did C[C@@H]1CCCCO[C@@H](CN(C)C(=O)Nc2ccc(C(F)(F)F)cc2)[C@H](C)CN([C@@H](C)CO)C(=O)c2cc(NC(=O)Nc3ccc(C(F)(F)F)cc3)ccc2O1 do in these assays?
EWS-Fli block: -14; XiGFP reactiv: 0; PGC1a acetyl inh: -5; INS-1E GSIS act: 1; PAX8 reporter: 77*

What do the screens show for `N#C[C@H]1[C@H](c2ccc(C#Cc3ccccc3F)cc2)[C@H](CO)N1C(=O)C1CCC1`?
EWS-Fli block: 66*; AF4-AF9 inh: -4; XiGFP reactiv: 0; PGC1a acetyl inh: -6; INS-1E GSIS act: 8; PAX8 reporter: 87*

Results for CCOc1cc(OCC)cc(C(=O)Nc2cccnc2)c1 ?
PGC1a acetyl inh: 10; INS-1E GSIS act: 41*

Results for O=C(Cc1cccnc1)N1CC(=O)N2[C@H](CO)[C@@H](c3ccc(-c4cccc(F)c4)cc3)[C@H]2C1 ?
XiGFP reactiv: 1; INS-1E GSIS act: -7

What do the screens show for `COc1cccc(/C=C2\SC(=O)N(CCC(=O)NNC(=O)c3ccccc3Cl)C2=O)c1`?
XiGFP reactiv: 0; PGC1a acetyl inh: 5; INS-1E GSIS act: 97*; PAX8 reporter: -5

Results for CN(C)c1ccc2c(c1)[C@@H]1C[C@H](CC(=O)NCc3ccc(Cl)cc3)O[C@@H](CO)[C@@H]1O2 ?
EWS-Fli block: 7; AF4-AF9 inh: 4; XiGFP reactiv: 0; INS-1E GSIS act: -6

What do the screens show for `COCCNc1nc(NCc2ccccc2)nc2ccsc12`?
EWS-Fli block: -4; AF4-AF9 inh: 0; XiGFP reactiv: 0; PGC1a acetyl inh: 10; PAX8 reporter: 3

Results for COc1ccc(C(CCNC(C)c2ccccc2)c2ccc(F)cc2)cc1 (centres undefined) ?
XiGFP reactiv: 0; PGC1a acetyl inh: -10; INS-1E GSIS act: -5; PAX8 reporter: 81*

Results for COc1ccc(-n2ncc3c(N4CCCCC4)ncnc32)cc1 ?
PGC1a acetyl inh: -10

What do the screens show for `Cc1ccc(NC(=O)CNC(=O)c2sc3ccccc3c2Cl)nc1`?
EWS-Fli block: 8; AF4-AF9 inh: -1; XiGFP reactiv: 1; PGC1a acetyl inh: 4; INS-1E GSIS act: 70*; PAX8 reporter: -4

Results for O=C(C[C@@H]1CC[C@@H]2[C@H](COC[C@H](O)CN2C(=O)Nc2ccc(F)cc2)O1)NCCCN1CCOCC1 ?
EWS-Fli block: 1; AF4-AF9 inh: -18; XiGFP reactiv: 0; PGC1a acetyl inh: -8; INS-1E GSIS act: 13; PAX8 reporter: -7

How did O=C(Cc1ccc(Cl)cc1)c1c[nH]c(C(=O)NCc2cccnc2)c1 do in these assays?
EWS-Fli block: 66*; AF4-AF9 inh: 1; XiGFP reactiv: 0; PGC1a acetyl inh: -65; INS-1E GSIS act: -5; PAX8 reporter: -2

Results for CCCN1C[C@H](C)[C@H](OC)CN(C)C(=O)c2ccc(NC(=O)c3cccc(F)c3)cc2OC[C@H]1C ?
EWS-Fli block: 2; AF4-AF9 inh: 39*; XiGFP reactiv: 0; PGC1a acetyl inh: -10; INS-1E GSIS act: 0; PAX8 reporter: -22

What do the screens show for `COCCN(C(=O)c1ccc2c(c1)C(=O)N(c1ccccc1Cl)C2=O)c1c(N)n(CC(C)C)c(=O)[nH]c1=O`?
EWS-Fli block: -4; AF4-AF9 inh: -3; XiGFP reactiv: 142*; PGC1a acetyl inh: 1; INS-1E GSIS act: -12; PAX8 reporter: -4

What do the screens show for `COc1ccc(OC)c(N(CCN2C(=O)c3ccccc3C2=O)C(=O)CCl)c1`?
EWS-Fli block: inconclusive; AF4-AF9 inh: -3; XiGFP reactiv: 0; PGC1a acetyl inh: 23; INS-1E GSIS act: 37; PAX8 reporter: 104*

What do the screens show for `CC(C)C#Cc1ccc([C@H]2[C@@H](CO)N3C(=O)CN(C(=O)Cc4cccnc4)C[C@H]23)cc1`?
XiGFP reactiv: 1; INS-1E GSIS act: -2

How did COc1ccc(-c2nc3ccccc3s2)cc1 do in these assays?
EWS-Fli block: 79*; AF4-AF9 inh: -5; XiGFP reactiv: 0; INS-1E GSIS act: 1; PAX8 reporter: 3

How did C[C@H](CO)N1C[C@H](C)[C@H](CN(C)C(=O)Nc2ccc(-c3cccs3)cc2)OCc2cnnn2CCCC1=O do in these assays?
EWS-Fli block: -13; AF4-AF9 inh: 3; XiGFP reactiv: 0; PGC1a acetyl inh: -4; INS-1E GSIS act: -7; PAX8 reporter: 72*

Results for COc1ccccc1-c1ccc(C2[C@@H]3CN(Cc4cccc(F)c4)C[C@H]2N3)cc1 (some centres undefined) ?
EWS-Fli block: -4; XiGFP reactiv: 0; PGC1a acetyl inh: -46; INS-1E GSIS act: -11; PAX8 reporter: 7

Results for CN1CCN(C(=O)C[C@@H]2CC[C@H]3[C@@H](COC[C@H](O)CN3C(=O)Nc3ccc(Cl)cc3)O2)CC1 ?
EWS-Fli block: -28; AF4-AF9 inh: -2; XiGFP reactiv: 0; PGC1a acetyl inh: 3; INS-1E GSIS act: -5; PAX8 reporter: -14

How did CCS(=O)(=O)c1ncc(Cl)c(C(=O)Nc2ccc(S(=O)(=O)N3CCC(C)CC3)cc2)n1 do in these assays?
AF4-AF9 inh: 1; XiGFP reactiv: 0; INS-1E GSIS act: 38; PAX8 reporter: 100*

What do the screens show for `O=C(C[C@H]1C=C[C@@H](NS(=O)(=O)c2ccccc2)[C@@H](CO)O1)N1CCC(Cc2ccccc2)CC1`?
EWS-Fli block: 12; AF4-AF9 inh: 1; XiGFP reactiv: 0; PGC1a acetyl inh: 5; INS-1E GSIS act: -8; PAX8 reporter: 20

Results for C1CCC(C(CC2CCCCN2)C2CCCCC2)CC1 (centres undefined) ?
EWS-Fli block: inconclusive; AF4-AF9 inh: 12; XiGFP reactiv: 1; PGC1a acetyl inh: -15; INS-1E GSIS act: 104*; PAX8 reporter: -4

How did Cc1noc(C)c1S(=O)(=O)Nc1ccc2c(c1)C(=O)N([C@H](C)CO)C[C@@H](C)[C@@H](CN(C)C(=O)Nc1ccc(C(F)(F)F)cc1)OCCCC[C@@H](C)O2 do in these assays?
EWS-Fli block: 15; AF4-AF9 inh: -3; XiGFP reactiv: 0; PGC1a acetyl inh: -5; INS-1E GSIS act: -2; PAX8 reporter: 23

How did O=C(C1CCCC1)N1CC2(C1)[C@H](c1ccccc1)[C@@H](CO)N2CC1CCCC1 do in these assays?
EWS-Fli block: 1; AF4-AF9 inh: -2; XiGFP reactiv: 0; INS-1E GSIS act: 3

Results for COc1cc(OC)cc(C(=O)Nc2cccnc2)c1 ?
EWS-Fli block: 19; AF4-AF9 inh: 0; XiGFP reactiv: 0; INS-1E GSIS act: 11; PAX8 reporter: -5
